Assay results reported in article PMC4966677 (ACS infectious diseases, 2015).
Values joined by “and” are separate entries in the source; they are usually repeats but may differ in a detail not shown here. Equal values may be shown once.

Columns and labels:
[1] = Oral pharmacokinetics in guinea pig plasma; type: in vivo; conditions: for AUCALL / CMAX / Clearance / Half-life / TMAX / VD (Volume of distribution): oral; for Oral bioavailability (in words): guinea pigs, oral dosing
[2] = Tolerability in guinea pigs during the efficacy study; type: in vivo, guinea pig; conditions: L01-Z08 20 mg/kg and L335-M34 50 mg/kg once daily alone or in combination for 6 weeks
[3] = tested on: Mtb-infected macrophages; assay: Growth inhibition of Mtb in IFN-γ-activated J774 macrophages; type: cell-based, Mycobacterium tuberculosis; conditions: read-out: In vitro anti-Mtb activity, Mtb-infected macrophages (IC90); IC90 in macrophages activated with γ-interferon
[4] = tested on: M. tuberculosis H37Rv; assay: Microplate Alamar Blue assay; type: cell-based, Mycobacterium tuberculosis; conditions: for In vitro anti-Mtb activity MABA-MIC H37Rv: Minimum Inhibitory Concentration, strain H37Rv; for Activity in standard MIC assay (in words): strain not given
[5] = tested on: M. tuberculosis Erdman; assay: Microplate Alamar Blue assay; type: cell-based, Mycobacterium tuberculosis; conditions: Minimum Inhibitory Concentration, strain Erdman
[6] = target: mPTPA (Mycobacterium tuberculosis, UniProt P9WIA1)
[7] = tested on: Human PTP panel: PTP1B, TC-PTP, SHP1, SHP2, FAp1, Lyp, Meg2, HePTP, laforin, VHX, VHR, LMWPTP, Cdc14A, PTPα, LAR, CD45, PTPRG; assay: Human PTP panel selectivity, pNPP assay; type: biochemical
Summary of the method: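 Each PTP expressed in and purified from E. coli, used at 5 nM final. The reaction is started by adding enzyme to pNPP, set at that PTP's Km, plus varying test compound concentrations. It is stopped after 15 min with 5N NaOH. p-Nitrophenol is read at 405 nm, corrected with a no-enzyme control. IC50 is fit to AI/A0 = IC50/(IC50+[I]).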

[8] = tested on: Mtb H37Rv; assay: Chronic TB infection model in guinea pigs, lung CFU; type: in vivo; conditions: added to the standard regimen HRZ, guinea pig lungs, after 6 weeks of treatment
[9] = target: mPTPB (Mycobacterium tuberculosis, UniProt I6WXK4)
[10] = guinea pig, Co-admin: L335M34 50 mg/kg and L01Z08 20 mg/kg together
[11] = guinea pig, Single (given alone), L335M34 50 mg/kg, L01Z08 20 mg/kg

Chain of mPTPB (I6WXK4 whole entry, looked up): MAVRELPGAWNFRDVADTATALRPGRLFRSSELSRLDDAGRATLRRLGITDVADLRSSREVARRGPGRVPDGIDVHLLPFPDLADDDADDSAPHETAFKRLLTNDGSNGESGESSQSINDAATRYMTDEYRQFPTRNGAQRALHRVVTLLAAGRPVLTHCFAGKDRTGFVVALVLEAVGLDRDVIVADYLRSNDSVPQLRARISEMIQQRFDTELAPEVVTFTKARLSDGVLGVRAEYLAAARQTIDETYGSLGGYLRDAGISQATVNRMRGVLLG
Chain of mPTPA (P9WIA1 whole entry): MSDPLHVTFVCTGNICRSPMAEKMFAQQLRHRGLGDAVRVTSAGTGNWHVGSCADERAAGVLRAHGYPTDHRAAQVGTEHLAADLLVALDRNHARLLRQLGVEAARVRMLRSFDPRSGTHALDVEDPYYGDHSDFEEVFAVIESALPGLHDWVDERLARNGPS

| Compound | AUCALL [1, 10] [µg·h/mL] | CMAX [1, 10] [ng/mL] | Clearance [1, 10] [L/h/kg] | Half-life [1, 10] [h] | TMAX [1, 10] [h] | VD (Volume of distribution) [1, 10] | AUCALL [1, 11] [µg·h/mL] | CMAX [1, 11] [ng/mL] | Clearance [1, 11] [L/h/kg] | Half-life [1, 11] [h] | TMAX [1, 11] [h] | VD (Volume of distribution) [1, 11] | Oral bioavailability (in words) [1] | Signs of toxicity [2] | IC90 [3] [µM] | In vitro anti-Mtb activity MABA-MIC H37Rv [4] | Activity in standard MIC assay (in words) [4] | In vitro anti-Mtb activity MABA-MIC Erdman [5] | further results |
| --- | --- | --- | --- | --- | --- | --- | --- | --- | --- | --- | --- | --- | --- | --- | --- | --- | --- | --- | --- |
| O=C(O)c1cc2c(C#Cc3cccc(C(F)(F)F)c3)c(-c3ccccc3)oc2cc1O [Compound L01-Z08] | 28.16176 | 3059.668 | 0.701564 | 6.141 | 1.587 | 6215.132 | 13.16689 | 1870.43 | 1.518474 | 5.512 | 1.587 | 12074.939 | good oral bioavailability | no overt signs of toxicity | < 5 | >10 >10 uM | inactive | >10 >10 uM |  |
| Cc1c(Br)cc(NC(=O)CS(=O)(=O)O)cc1Br [Compound L335-M34] | 52.75261 | 7064.956 | 0.950034 | 4.16 | 2.5 | 5702.19 | 54.40661 | 5142.47 | 0.917462 | 5.197 | 2.5 | 6878.467 | good oral bioavailability | no overt signs of toxicity | 1.38 | >10 >10 uM | devoid of activity | >10 >10 uM | Mode of mPTPA inhibition [6]: reversible and competitive inhibitor; IC50 ([6]; read-out: Biochemical potency against target (IC50, nM) mPTPA, pH 7): 160 nM; Ki ([6]; read-out: Ki for mPTPA): 0.056 ± 0.002 µM; Time plasma concentration stays 10-fold in excess of biochemical IC50 ([1]; guinea pig, single oral dose, L335-M34 50 mg/kg, L01-Z08 20 mg/kg): 12–14 hours and 12–24 hours; Activity against a panel of human PTPs ([7]; at concentrations below 3 μM): no significant activity; Fold selectivity vs. PTP panel ([7]; panel of 17 human PTPs): >20 fold; Further reduction of mean lung CFU relative to HRZ [8]: 0.17 log10; Activity against mPTPB [9]: no significant activity; Fold selectivity vs. mPTPA/B (mPTPA inhibitor over mPTPB) [9]: >20 fold; IC50 ([9]; read-out: Biochemical potency against target (IC50, nM) mPTPB, pH 7): > 3200 nM |
